Experimental data from the RNAGym collection of RNA variant scans (doi:10.1126/science.aae0568).
This sample holds only a part of the variants without activity.

B1: tRNA (parent)
chain: GUUCCGUUGGCGUAAUGGUAACGCGUCUCCCUCCUAAGGAGAAGACUGCGGGUUCGAGUCCCGUACGGAACG

Variants of: B1
Assay: yeast fitness relative to wild type (ratio to wild type); higher = fitter; tRNA-Arg(CCU), competitive growth, 37 C, YPD
Outline: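 Variants of the tRNA-Arg(CCU) gene were chemically synthesised with a 3% per-site mutation rate across 69 sites and placed at the native genomic locus in Saccharomyces cerevisiae. Six parallel replicates of the pooled strains were competed in YPD at 37°C for 24 hours, and gene amplicons from the start and end populations were read by 100-nucleotide paired-end sequencing. Darwinian fitness relative to wild type was derived from changes in genotype frequencies. Genotypes required ≥ 100 starting reads, and estimates < 0.5 were set to 0.5.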

U3C U7A G9C G17C G48A A69U and U3C U7A G44C C61U C62U G63C U64A C66U A69G cannot be ordered by yeast fitness: ≤ 0.5 for the first, ≤ 0.5 for the second.

U3C U7A U28G A43U G56C A57U G67A and U3C U7C U19A G23A C29G A45U C60G C61U A69G cannot be ordered by yeast fitness: ≤ 0.5 for the first, ≤ 0.5 for the second.

First: U3C U7C U35C
Second: U3C U7G A14C C31A G50A G52C A65C
The yeast fitness of the first is higher: 0.505 for the first, ≤ 0.5 for the second.

Going from U3C U8A A15C C31G C49U A57U to U3C U8A A43G A57U G63A, the yeast fitness falls from 0.609 to ≤ 0.5.

First: U3C U8A U13C
Second: U3C U8C A14G U28G A36U C46U C61U
The yeast fitness of the first is lower: ≤ 0.5 for the first, 0.549 for the second.

Compared with U3C U8C A14G U28G A36U C46U U47C C61U, U3C U8C A45U is higher in yeast fitness: 0.553 for the first, 0.721 for the second.

First: U3C U8C A57C
Second: U3C U8C A69U
The yeast fitness of the first is lower: ≤ 0.5 for the first, 0.81 for the second.

U3C U8C C11A C31A G68C and U3C U8C C11A U32G C61A C62A cannot be ordered by yeast fitness: ≤ 0.5 for the first, ≤ 0.5 for the second.

Compared with U3C U8C G9A A69U, U3C U8G is higher in yeast fitness: 0.564 for the first, 0.581 for the second.

Compared with U3C U8G U28G C31A C61U, U3C U8G U32A C33G C61U C62U is higher in yeast fitness: ≤ 0.5 for the first, 0.561 for the second.

U3C U8G U32A C33G C62U and U3C U8G U32A C33G U53A A69C cannot be ordered by yeast fitness: ≤ 0.5 for the first, ≤ 0.5 for the second.

U3C U13A A14C A42G and U3C U13A A20C C30G C31A cannot be ordered by yeast fitness: ≤ 0.5 for the first, ≤ 0.5 for the second.

Going from U3C U13A A20C C30G C31A G67C to U3C U13A A20C C30G C31A U54A C55U, the yeast fitness rises from ≤ 0.5 to 0.521.

Compared with U3C U13A A40C, U3C U13A A45C G48A is higher in yeast fitness: ≤ 0.5 for the first, 0.604 for the second.

First: U3C U13A A45C G48A U64C
Second: U3C U13A C31U G41A A70C
The yeast fitness of the first is lower: 0.57 for the first, 0.639 for the second.

U3C U13A C31U G41A C61G and U3C U13A C31U G41A C66A cannot be ordered by yeast fitness: ≤ 0.5 for the first, ≤ 0.5 for the second.

Going from U3C U13C to U3C U13C A21G A43U, the yeast fitness falls from 0.841 to 0.708.

First: U3C U13C C24U G52A
Second: U3C U13C C24U G52A G56A
The yeast fitness of the first is higher: 0.576 for the first, ≤ 0.5 for the second.

First: U3C U13C C24U G52A G68A
Second: U3C U13C C31U
The yeast fitness of the first is lower: ≤ 0.5 for the first, 0.801 for the second.

First: U3C U13C G51C
Second: U3C U13C U16A A42G C49G U54C G63C A70U
The yeast fitness of the first is lower: ≤ 0.5 for the first, 0.532 for the second.

First: U3C U13C U16A A45G C61A U64C
Second: U3C U13C U16A C61A U64C
The yeast fitness of the first is lower: ≤ 0.5 for the first, 0.582 for the second.

Going from U3C U13C U28G U54A C62A to U3C U13G A70G, the yeast fitness rises from ≤ 0.5 to 0.698.

Compared with U3C U13G C24U, U3C U16A C30U A40C is lower in yeast fitness: 0.559 for the first, ≤ 0.5 for the second.

Compared with U3C U16A C34A U53C C60U, U3C U16G is higher in yeast fitness: ≤ 0.5 for the first, 0.823 for the second.

U3C U16G A21C G25C A37C A40U and U3C U16G C30U C33U U47C cannot be ordered by yeast fitness: ≤ 0.5 for the first, ≤ 0.5 for the second.

U3C U16G U19A A43C A57U and U3C U16G U19A A43C A57U A69C cannot be ordered by yeast fitness: ≤ 0.5 for the first, ≤ 0.5 for the second.

First: U3C U16G U19A A43C C49U A57U
Second: U3C U19A
The yeast fitness of the first is lower: ≤ 0.5 for the first, 1.03 for the second.

Compared with U3C U19A A43G, U3C U19A A69U is higher in yeast fitness: 0.677 for the first, 0.865 for the second.

First: U3C U19A C22U G23A
Second: U3C U19A C46A
The yeast fitness of the first is lower: ≤ 0.5 for the first, 0.716 for the second.

Compared with U3C U19A G50C C62G C66U, U3C U19A G52A U59C C66A G67A is lower in yeast fitness: 0.575 for the first, ≤ 0.5 for the second.

Compared with U3C U19A G58C C62G A70U, U3C U19A G68A is higher in yeast fitness: ≤ 0.5 for the first, 0.698 for the second.

Going from U3C U19C to U3C U19C A20G, the yeast fitness falls from 0.929 to 0.663.

Compared with U3C U19C A40G C46A, U3C U19C C24A G58A is lower in yeast fitness: 0.74 for the first, ≤ 0.5 for the second.

Going from U3C U26A to U3C U26A C33U C49U, the yeast fitness falls from 0.856 to ≤ 0.5.

Compared with U3C U26C A42U, U3C U26C G44C U54A A69C is lower in yeast fitness: 0.939 for the first, ≤ 0.5 for the second.

Compared with U3C U26G, U3C U26G C33A C61U is lower in yeast fitness: 0.868 for the first, ≤ 0.5 for the second.

U3C U26G G63A and U3C U26G G67C cannot be ordered by yeast fitness: ≤ 0.5 for the first, ≤ 0.5 for the second.

First: U3C U28A
Second: U3C U28A C34U G41C G51A U53A U59C A70U
The yeast fitness of the first is higher: 0.832 for the first, ≤ 0.5 for the second.

U3C U28A C34U U47C C60U and U3C U28A C55G cannot be ordered by yeast fitness: ≤ 0.5 for the first, ≤ 0.5 for the second.

Going from U3C U28C C33U A45U to U3C U28G G39C, the yeast fitness falls from 0.528 to ≤ 0.5.

Going from U3C U32A G41A C46U to U3C U32C, the yeast fitness rises from ≤ 0.5 to 0.839.

First: U3C U32C A42U
Second: U3C U32C G58C
The yeast fitness of the first is lower: 0.686 for the first, 1.04 for the second.
